What was measured:
[1] = Binding affinity to Mycobacterium tuberculosis APS reductase
Method in brief: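 Timed aliquots quenched in 2% charcoal/20 mM Na2SO3, radiolabeled sulfite in supernatant counted. kobs from single-exponential fit; Ki (=Kd) from kobs dependence on inhibitor concentration.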

[2] = tested on: Mycobacterium tuberculosis; assay: Inhibition of Mycobacterium tuberculosis APS reductase assessed as [35S]sulphite release at 100 uM
[3] = target: T1, Receptor-type tyrosine-protein phosphatase C (Homo sapiens) (UniProt P08575)
T1 sequence (whole entry): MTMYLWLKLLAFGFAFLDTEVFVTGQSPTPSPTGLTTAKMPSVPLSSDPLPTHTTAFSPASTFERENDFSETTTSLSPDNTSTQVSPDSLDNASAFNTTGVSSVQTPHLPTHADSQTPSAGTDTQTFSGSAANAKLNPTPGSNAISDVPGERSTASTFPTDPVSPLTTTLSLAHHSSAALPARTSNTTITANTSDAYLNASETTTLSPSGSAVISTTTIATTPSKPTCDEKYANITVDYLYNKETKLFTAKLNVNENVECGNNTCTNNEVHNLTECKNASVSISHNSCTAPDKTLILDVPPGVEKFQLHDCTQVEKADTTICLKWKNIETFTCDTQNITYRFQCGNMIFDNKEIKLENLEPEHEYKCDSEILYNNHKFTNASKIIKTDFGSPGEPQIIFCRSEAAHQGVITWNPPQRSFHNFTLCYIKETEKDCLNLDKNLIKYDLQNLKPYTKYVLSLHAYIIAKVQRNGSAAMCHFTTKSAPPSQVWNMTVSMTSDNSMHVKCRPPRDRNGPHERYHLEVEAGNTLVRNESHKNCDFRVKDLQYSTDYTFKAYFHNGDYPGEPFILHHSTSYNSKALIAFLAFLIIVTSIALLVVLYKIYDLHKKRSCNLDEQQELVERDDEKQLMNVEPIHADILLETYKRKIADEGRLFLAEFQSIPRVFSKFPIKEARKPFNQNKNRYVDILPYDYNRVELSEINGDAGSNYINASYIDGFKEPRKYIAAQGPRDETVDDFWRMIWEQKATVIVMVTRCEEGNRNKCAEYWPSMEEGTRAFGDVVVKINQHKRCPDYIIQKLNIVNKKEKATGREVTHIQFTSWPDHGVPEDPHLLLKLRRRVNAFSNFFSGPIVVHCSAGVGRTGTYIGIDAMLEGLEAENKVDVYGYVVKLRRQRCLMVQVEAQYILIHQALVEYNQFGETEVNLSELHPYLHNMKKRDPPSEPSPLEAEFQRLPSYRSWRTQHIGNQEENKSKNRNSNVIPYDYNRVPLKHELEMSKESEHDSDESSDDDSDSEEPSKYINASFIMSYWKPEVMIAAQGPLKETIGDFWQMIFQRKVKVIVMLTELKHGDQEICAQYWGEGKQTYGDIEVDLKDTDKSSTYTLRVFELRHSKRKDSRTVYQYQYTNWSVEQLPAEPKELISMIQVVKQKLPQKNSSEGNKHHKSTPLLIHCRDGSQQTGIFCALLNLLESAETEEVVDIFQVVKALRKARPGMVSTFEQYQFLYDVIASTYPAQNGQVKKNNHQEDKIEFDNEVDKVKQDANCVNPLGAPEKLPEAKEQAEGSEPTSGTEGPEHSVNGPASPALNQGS

Structure (SMILES)	Kd [1] [µM]	inhibition [2] [%]	Kinact [3] [M⁻¹ s⁻¹]
O=C1c2ccccc2-c2c1cc([N+](=O)[O-])cc2[N+](=O)[O-]	48.1	–	–
O=C1c2ccccc2-c2cc([N+](=O)[O-])c([N+](=O)[O-])cc21	37.1	> 50	–
CC(=O)Nc1cc2c(cc1[N+](=O)[O-])-c1ccccc1C2=O	31.8	–	–
O=C(O)CCc1nnc2c3ccccc3c3ccccc3c2n1	46.9	> 50	–
Nc1nc(Sc2ccc([N+](=O)[O-])c3nonc23)c2nc[nH]c2n1	15.2	> 90	–
O=C(O)C[S+]([O-])c1ccc2c3c(cccc13)C(=O)c1ccccc1-2 (centres undefined)	180	–	–
O=C1C(=O)c2cc([N+](=O)[O-])ccc2-c2ccccc21	6.81	–	4300
CC(=O)[C@H]1CC[C@H]2C34C=C[C@]5(C[C@@H](O)CC[C@]5(C)C3=CC[C@]12C)[C@H](C(=O)O)[C@@H]4C(=O)O	127	–	–
O=C1c2cc(F)ccc2-c2cc(F)c([N+](=O)[O-])cc21	44.6	–	–
O=[N+]([O-])c1ccc(Sc2cccc[n+]2[O-])c2nonc12	19.5	–	–
